Laboratory results taken from publication PMC9161413 (ACS Omega, 2022).

Experiments:
K562 cells = test: Cell internalization, cytofluorimetric assay, K562; assay type: cell-based, human; conditions: 24 h, 5 μM
Outline: (§1)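 K562 cells (RPMI-1640, 5% FBS, 37 °C, 5% CO2) and MDA-MB-231 cells (DMEM with 4500 mg/L glucose, 10% FBS, 37 °C, 10% CO2) were treated 24 h at 5 μM. Flow cytometry detected the compound's intrinsic fluorescence (λexc 405 nm, λem 421 nm). Read-out was the percentage of cells above the untreated autofluorescence threshold; at least three independent experiments.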

MDA-MB-231 cells = test: Cell internalization, cytofluorimetric assay, MDA-MB-231; assay type: cell-based, human; conditions: 24 h, 5 μM
Outline: as §1

ERK1/2 phosphorylation = ERK1/2 phosphorylation in L929 cells, western blot; assay type: cell-based, murine; conditions: 24 h, 5 μM
Outline: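 Subconfluent L929 cells were exposed 24 h at 5 μM in serum-free medium. Cells were lysed in RIPA with PMSF, orthovanadate and protease inhibitors, and 40–60 μg protein was resolved on 4–12 Bis-Tris gels onto PVDF. Blots were probed overnight at 4 °C for phospho- and total ERK1/2 (vinculin loading control), with fluorescent secondaries and infrared imaging. Phospho-signal was normalised to total protein; three independent experiments; one-way ANOVA with Tukey test.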

N-Cadherin expression = test: N-cadherin expression in L929 cells, western blot; assay type: cell-based, murine; conditions: 24 h, 5 μM, compared to untreated cells
Outline: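 L929 cells (subconfluent, serum-free medium) were treated 24 h at 5 μM. RIPA lysates containing phosphatase/protease inhibitors (40–60 μg protein) were separated on 4–12 Bis-Tris gels and blotted to PVDF. N-cadherin antibody was applied overnight at 4 °C, with vinculin as loading control and infrared fluorescence detection. Densitometry was normalised to total protein and expressed as percent of untreated cells; three independent experiments; ANOVA with Newman–Keuls test.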

L929 cells = test: Inhibition of cell proliferation, MTT assay; assay type: cell-based, murine; conditions: 24 h, 1–10 μM
VEGFR-1 = conditions: read-out: IC50 VEGFR-1; cited from earlier work
VEGFR-3 = conditions: read-out: IC50 VEGFR-3; cited from earlier work
FGFR-2 = conditions: read-out: IC50 FGFR-2; cited from earlier work
FGFR-3 = conditions: read-out: IC50 FGFR-3; cited from earlier work
PDGFR-α = conditions: read-out: IC50 PDGFR-α; cited from earlier work
PDGFR-β = conditions: read-out: IC50 PDGFR-β; cited from earlier work

Compound	internalization / cell fluorescence (in words) (K562 cells)	internalization / cell fluorescence (in words) (MDA-MB-231 cells)	inhibition of ERK1/2 phosphorylation (in words) (ERK1/2 phosphorylation)	inhibition of N-Cad expression (in words) (N-Cadherin expression)	antiproliferative / cytostatic effect (in words) (L929 cells)	IC50 (VEGFR-1) [nM]	IC50 (VEGFR-3) [nM]	IC50 (FGFR-2) [nM]	IC50 (FGFR-3) [nM]	IC50 (PDGFR-α) [nM]	IC50 (PDGFR-β) [nM]
COC(=O)c1ccc2c(c1)NC(=O)/C2=C(\Nc1ccc(N(C)C(=O)CN2CCN(C)CC2)cc1)c1ccccc1 [nintedanib]	efficiently internalized	efficiently internalized	efficiently inhibits	almost by half	mild antiproliferative effect	34	13	37	[…]	59	65
c(AmpLRGDL) [compound 6]	–	–	no inhibition	stronger inhibitory effect	mild antiproliferative effect	–	–	–	–	–	–
